Experimental data pooled from the literature.
Each line is one published result; the experiments were not run side by side.
Cell line: Vero
Observed: cell growth or viability

| Compound | test | conditions | IC50 |
| --- | --- | --- | --- |
| O=[N+]([O-])c1ccc(-c2csc(Nc3ccc4c(O)ncnc4c3)n2)cc1 | MTT | – | > 50 µM |
| Cc1[nH]c(=O)c(CNC(=O)c2ccc(C(F)(F)F)o2)c2c1CCCC2 | MTT | 72 h | > 50 µg/mL |
| NC1=NN(c2ccc([N+](=O)[O-])cc2[N+](=O)[O-])C(=O)C1=NNc1ccc(N=Nc2ccccc2)cc1 | – | – | 45.1 µM |
| CC(C)(C)Nc1c(-c2ccccc2N)nc2ccccn12 | MTT | 48 h | 90 µM |
| N#Cc1nn(-c2ccc(N=Nc3ccccc3)cc2)c(=S)n(-c2ccccc2)c1=O | – | – | 42.3 µM |
| COc1ccccc1CCNCc1c(N)nc(N)nc1-c1ccccc1 | SRB | – | > 100 µM |
| C#Cc1cccc(Nc2ncnc3cc(OCCOC)c(OCCOC)cc23)c1 | MTT | – | > 30 µM |
| Cc1ccc(C)n1-c1ccc(-c2nnco2)cc1 | MTT | 72 h | 216 µM |
| COc1cccc(CCNCc2c(N)nc(N)nc2-c2ccccc2)c1 | SRB | – | > 100 µM |
| Oc1ncnc2cc(Nc3nc(-c4ccccc4)cs3)ccc12 | MTT | – | > 50 µM |
| Nc1c(-c2ccc([N+](=O)[O-])cc2)nc2cnccn12 | MTT | 48 h | 80 µM |
| Cc1ccc(C)n1-c1ccc(-c2nnc(S)s2)cc1 | MTT | 72 h | 221 µM |
| Nc1nc(N)c(CNCCc2ccc(Cl)c(Cl)c2)c(C2CCCCC2)n1 | SRB | – | 21 µM |
| O=[N+]([O-])c1ccc(-c2nc3ccccn3c2NC2CCCCC2)cc1 | MTT | 48 h | 85 µM |
| Cc1[nH]c(=O)c(CNC(=O)c2ccc(F)nc2)c2c1CCCC2 | MTT | 72 h | > 50 µg/mL |
| CC(C)(C)Nc1c(-c2ccc([N+](=O)[O-])cc2)nc2cnccn12 | MTT | 48 h | 80 µM |
| N=C1C(Cl)=C(N)C(=O)c2[nH]cc(C(O)CO)c21 (centres unmarked) | MTT | 72 h | 14 µM |
| Nc1ccc(-c2nc3cnccn3c2N)cc1 | MTT | 48 h | 96 µM |
| COc1cccc(CCNCc2c(N)nc(N)nc2C2CCCCC2)c1 | SRB | – | 23 µM |
| Nc1ccccc1-c1nc2ccccn2c1N | MTT | 48 h | 74 µM |
| CC1(C)N=C(N)N=C(N)N1c1ccc(Cl)cc1 | SRB | – | > 100 µM |
| Nc1ccc(-c2nc3cnccn3c2NC2CCCCC2)cc1 | MTT | 48 h | 75 µM |
| COc1ccccc1CCNCc1c(N)nc(N)nc1C1CCCCC1 | SRB | – | 21 µM |
